Here are results for seven molecules from ChEMBL document CHEMBL1136183, “Antitumor agents. Part 226: synthesis and cytotoxicity of 2-phenyl-4-quinolone acetic acids and their esters” (Bioorg Med Chem Lett, 2003).

SMILES strings stand for the structures. pIC50: −log10 of the molar value. In brackets after ≈: the same amount, converted by molar mass. Activity calls are given as the source filed them. The rule behind the calls is not given here.

Experiment [1] concerns KB. The experiment is described as follows: In vitro cytotoxicity evaluated against human epidermoid nasopharynx carcinoma (KB cell line); NA is not active. In kind it is functional, cell-based. Summed up:
(§1)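 SRB assay on human tumour cell lines. Absorbance read at 562 nm and compared with untreated cells. ED50 is the concentration giving a 50% reduction in absorbance.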

Experiment [2] has as its system HOS. Description: In vitro cytotoxicity evaluated against human bone carcinoma (HOS cell line); NA is not active. In kind it is functional, cell-based. Summed up:
as §1

For experiment [3], the system named is SK-MEL-2. Description: In vitro percent inhibition evaluated against human melanoma cancer (SKMEL-2 cell line) at >20 ug/mL. In kind it is functional. Summed up: (§2)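 Same SRB cytotoxicity assay, absorbance at 562 nm versus untreated cells. Value is the percentage inhibition at the concentration tested.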
Experiment [4] relates to A549. Description: In vitro percent inhibition evaluated against human lung cancer (A549 cell line) at >20 ug/mL. In kind it is functional. The procedure, abridged: as §2
Experiment [5] concerns A549. Description: In vitro cytotoxicity evaluated against human lung cancer (A549 cell line). In kind it is functional. The settings on record: read-out: ED50 (the source's name). The procedure, abridged:
as §1

Experiment [6] has as its system U-87 MG. Description: In vitro cytotoxicity evaluated against human glioblastoma carcinoma (U87-MG cell line); NA is not active. The settings on record: U-87MG ATCC. In kind it is functional, cell-based. The procedure, abridged:
as §1

Experiment [7] relates to SK-MEL-2. Description: In vitro cytotoxicity evaluated against human melanoma cancer (SKMEL-2 cell line). In kind it is functional. The settings on record: read-out: ED50 (the source's name). Summed up: as §1
In experiment [8] the test system is MCF7. The experiment is described as follows: In vitro percent inhibition evaluated against human breast cancer (MCF-7 cell line) at >20 ug/mL. In kind it is functional. Summed up:
as §2

For experiment [9], the target named is Tubulin alpha chain (Sus scrofa, UniProt P02550). Description: Inhibitory concentration required against tubulin polymerization determined using tubulin assay. In kind it is functional. Summed up:
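Tubulin polymerization assay. IC50 is the concentration that inhibits extent of assembly by 50% after 20 min at 26 °C. At least two independent experiments per compound.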

Experiment [10] has as its system 1A9. The experiment is described as follows: In vitro cytotoxicity evaluated against human ovarian cancer (1A9 cell line); NA is not active. In kind it is functional, cell-based. Summed up: as §1
The subject of experiment [11] is MCF7. The experiment is described as follows: In vitro cytotoxicity evaluated against human breast cancer (MCF-7 cell line). In kind it is functional. The settings on record: read-out: ED50 (the source's name). Summed up:
as §1

For experiment [12], the system named is HOS. The experiment is described as follows: In vitro cytotoxicity evaluated against human bone carcinoma (HOS cell line). In kind it is functional. Conditions: read-out: ED50 (the source's name). Summed up: as §1
Experiment [13] concerns KB. The experiment is described as follows: In vitro percent inhibition evaluated against human epidermoid nasopharynx carcinoma (KB cell line) at >20 ug/mL. In kind it is functional. Summed up: as §2
Experiment [14] deals with U-87 MG. Description: In vitro percent inhibition evaluated against human glioblastoma carcinoma (U87-MG cell line) at >20 ug/mL. In kind it is functional, U-87MG ATCC. Summed up: as §2
Experiment [15] relates to KB. The experiment is described as follows: In vitro cytotoxicity evaluated against human epidermoid nasopharynx carcinoma (KB cell line). In kind it is functional. The settings on record: read-out: ED50 (the source's name). Summed up:
as §1

Experiment [16] relates to 1A9. Description: In vitro cytotoxicity evaluated against human ovarian cancer (1A9 cell line). In kind it is functional. The settings on record: read-out: ED50 (the source's name). The procedure, abridged:
as §1

Experiment [17] relates to U-87 MG. The experiment is described as follows: In vitro cytotoxicity evaluated against human glioblastoma carcinoma (U87-MG cell line). In kind it is functional, U-87MG ATCC. Conditions: read-out: ED50 (the source's name). The procedure, abridged:
as §1

The test system of experiment [18] is 1A9. Description: In vitro percent inhibition evaluated against human ovarian cancer (1A9 cell line) at >20 ug/mL. In kind it is functional. The procedure, abridged: as §2
Experiment [19] has as its system HOS. The experiment is described as follows: In vitro percent inhibition evaluated against human bone carcinoma (HOS cell line) at >20 ug/mL. In kind it is functional. Summed up:
as §2

For experiment [20], the system named is A549. Description: In vitro cytotoxicity evaluated against human lung cancer (A549 cell line); NA is not active. In kind it is functional, cell-based. The procedure, abridged: as §1

Sequence of Tubulin alpha chain (P02550 whole entry, looked up): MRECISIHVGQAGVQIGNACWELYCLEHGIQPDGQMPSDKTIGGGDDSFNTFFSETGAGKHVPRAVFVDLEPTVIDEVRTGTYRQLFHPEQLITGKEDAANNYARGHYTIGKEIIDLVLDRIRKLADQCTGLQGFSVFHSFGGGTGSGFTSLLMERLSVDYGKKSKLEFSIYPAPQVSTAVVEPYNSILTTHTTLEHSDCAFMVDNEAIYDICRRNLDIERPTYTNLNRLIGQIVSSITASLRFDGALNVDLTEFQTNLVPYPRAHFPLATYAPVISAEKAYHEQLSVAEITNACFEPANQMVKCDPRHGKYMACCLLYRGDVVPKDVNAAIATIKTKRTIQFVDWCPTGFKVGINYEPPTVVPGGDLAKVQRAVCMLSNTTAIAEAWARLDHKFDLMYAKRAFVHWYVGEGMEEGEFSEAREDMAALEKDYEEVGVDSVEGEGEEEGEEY

For the molecule `O=C(O)Cc1cccc2nc(-c3ccccc3F)cc(O)c12`, the ED50 result in experiment [1], in experiment [2], in experiment [6] and in experiment [10] was “inactive” each time. Also, the Inhibition is 9% in experiment [3], 8% in experiment [4] and 7% in [8]. The EC50 in [5], in experiment [7] and in [11] was above 20 µg/mL each time. This molecule had a pIC50 in [9] below 4.40.

On to `O=C(O)Cc1ccc2nc(-c3ccccc3F)cc(O)c2c1`, for which the EC50 in [12], in [5], in experiment [15], in experiment [16], in experiment [17] and in experiment [7] was above 20 µg/mL each time. For the same molecule, the EC50 in experiment [11] was above 20 µg/mL. The Inhibition in experiment [13] was determined as 36%; in experiment [14] it was 9%; in [3] it was 17%; in experiment [4], 24%; in [18], 37%; in [19] it was 15%. This molecule also came in with an Inhibition in experiment [8] of 16%. The pIC50 in experiment [9] was 5.28.

Regarding `O=C(O)Cc1cccc2c(O)cc(-c3ccccc3)nc12`, the EC50 was 0.07 µg/mL (≈ 0.251 µM) in experiment [12]; 0.11 µg/mL (≈ 0.394 µM) in experiment [5]; 0.04 µg/mL (≈ 0.143 µM) in [15]; 0.04 µg/mL (≈ 0.143 µM) in experiment [16]; 0.12 µg/mL (≈ 0.43 µM) in [17]; 0.06 µg/mL (≈ 0.215 µM) in experiment [7]. For the same molecule, the EC50 in experiment [11] worked out at 0.44 µg/mL (≈ 1.58 µM). This molecule showed a pIC50 in experiment [9] below 4.40.

As to `COC(=O)Cc1cccc2c(O)cc(-c3ccccc3)nc12`, the EC50 in [12], in [15], in experiment [16], in experiment [7] and in experiment [11] was above 20 µg/mL throughout. Moreover, the Inhibition in experiment [13] is reported as 8%; in experiment [3], 12%; in [18] it was 30%; in [19], 7%; in experiment [8] it was 15%. For the same molecule, the ED50 entry in [20] and in experiment [6] was “inactive” throughout. The molecule also gave a pIC50 in experiment [9] of 4.52.

In the case of `COC(=O)Cc1cccc2c(O)cc(-c3ccccc3F)nc12`, the EC50 was above 10 µg/mL in experiment [12]; above 10 µg/mL in experiment [5]; above 10 µg/mL in [15]; 7.5 µg/mL (≈ 24.1 µM) in experiment [16]; above 10 µg/mL in experiment [7]; above 10 µg/mL in experiment [11]. For the same molecule, the Inhibition in experiment [13] worked out at 29%; in experiment [3], 11%; in [4], 22%; in experiment [19], 18%; in experiment [8] it was 14%. Also, in experiment [6], the ED50 entry was “inactive”. In [9], the negative-log IC50 (pIC50) is 5.26.

For `O=C(O)Cc1ccc2c(O)cc(-c3ccccc3F)nc2c1`, the Inhibition is recorded as 8% in [13]; 14% in experiment [3]; 21% in [4]; 15% in experiment [18]; 13% in [8]. Also, the ED50 entry in experiment [2] and in [6] was “inactive” each time. Also, the EC50 in experiment [5], in [15], in experiment [16], in [7] and in [11] was above 20 µg/mL in each case. Moreover, in experiment [9], the pIC50 is 5.00.

For the molecule `O=C(O)Cc1cccc2c(O)cc(-c3ccccc3F)nc12`, the EC50 in experiment [12] was determined as 0.04 µg/mL (≈ 0.135 µM); in [5], 0.06 µg/mL (≈ 0.202 µM); in [15] it was 0.03 µg/mL (≈ 0.101 µM); in experiment [16], 0.02 µg/mL (≈ 0.0673 µM); in [17], 0.07 µg/mL (≈ 0.235 µM); in experiment [7], 0.05 µg/mL (≈ 0.168 µM). Besides, the EC50 in [11] came out at 0.12 µg/mL (≈ 0.404 µM). In [9], this molecule showed a pIC50 below 4.40.
